Results taken from ChEMBL document CHEMBL4393735, “Molecular modelling, synthesis, and biological evaluations of a 3,5-disubstituted isoxazole fatty acid analogue as a PPARα-selective agonist” (Bioorg Med Chem, 2019).
Calls of active or inactive are those of the source.

Assays:
[1] = target: T1, Peroxisome proliferator-activated receptor alpha (Mus musculus) (UniProt P23204); assay: Agonist activity at PPARalpha in C57BL/6N mouse primary hepatocytes assessed as activation of Srebf1 mRNA expression at 1 uM measured after 18 hrs by qRT-PCR analysis; format: cell-based
T1 sequence (whole entry): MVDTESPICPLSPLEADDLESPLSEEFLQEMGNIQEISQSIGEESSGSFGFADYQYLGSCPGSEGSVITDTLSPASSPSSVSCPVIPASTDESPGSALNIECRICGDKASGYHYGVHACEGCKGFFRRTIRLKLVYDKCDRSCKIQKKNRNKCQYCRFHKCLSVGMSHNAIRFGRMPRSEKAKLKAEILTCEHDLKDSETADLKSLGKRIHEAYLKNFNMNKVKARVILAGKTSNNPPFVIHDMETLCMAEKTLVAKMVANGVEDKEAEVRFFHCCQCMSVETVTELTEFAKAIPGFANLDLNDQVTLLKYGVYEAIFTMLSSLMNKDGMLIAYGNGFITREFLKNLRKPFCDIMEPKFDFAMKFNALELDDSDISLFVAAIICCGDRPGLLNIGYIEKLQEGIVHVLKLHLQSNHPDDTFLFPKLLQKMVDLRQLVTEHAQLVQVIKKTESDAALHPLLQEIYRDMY
Summary of the method: (§1)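 Treatment for 18 h at 50 μM (or 1 μM for the 1 μM agents), DMSO vehicle. Harvested for qPCR. mRNA normalized to TBP by the comparative threshold method, expressed relative to DMSO control. Two biological replicates run in duplicate, mean ± SEM. Primary hepatocytes came from male C57BL/6N mice aged 7–8 weeks, isolated by portal-vein perfusion and digestion, seeded on collagen I and used on day 2. HuH-7 cells were kept in DMEM with 10% FBS and ITS.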

[2] = target: T1, Peroxisome proliferator-activated receptor alpha (Mus musculus); assay: Agonist activity at PPARalpha in C57BL/6N mouse primary hepatocytes assessed as activation of Scd1 mRNA expression at 1 uM measured after 18 hrs by qRT-PCR analysis; format: cell-based; summary of the method: as §1
[3] = target: T1, Peroxisome proliferator-activated receptor alpha (Mus musculus); assay: Agonist activity at PPARalpha in C57BL/6N mouse primary hepatocytes assessed as activation of Cpt1a mRNA expression at 1 uM measured after 18 hrs by qRT-PCR analysis; format: cell-based; summary of the method: as §1
[4] = target: T2, Peroxisome proliferator-activated receptor alpha (Homo sapiens) (UniProt Q07869); assay: Agonist activity at PPARalpha in human Huh7 cells assessed as PPARA mRNA expression at 1 uM measured after 18 hrs by qRT-PCR analysis; format: cell-based; summary of the method: as §1
T2 sequence (whole entry): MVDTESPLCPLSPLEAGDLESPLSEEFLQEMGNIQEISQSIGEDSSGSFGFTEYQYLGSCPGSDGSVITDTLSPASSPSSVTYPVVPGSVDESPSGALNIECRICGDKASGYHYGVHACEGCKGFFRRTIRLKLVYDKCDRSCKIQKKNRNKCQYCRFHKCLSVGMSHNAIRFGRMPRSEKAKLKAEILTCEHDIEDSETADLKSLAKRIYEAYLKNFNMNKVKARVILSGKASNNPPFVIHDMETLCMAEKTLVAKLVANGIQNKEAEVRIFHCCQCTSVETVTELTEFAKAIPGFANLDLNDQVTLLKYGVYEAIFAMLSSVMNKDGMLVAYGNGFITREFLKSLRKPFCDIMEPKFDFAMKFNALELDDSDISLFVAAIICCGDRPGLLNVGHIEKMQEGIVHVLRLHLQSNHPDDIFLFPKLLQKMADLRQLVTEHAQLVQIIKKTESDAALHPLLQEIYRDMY

[5] = target: T2, Peroxisome proliferator-activated receptor alpha (Homo sapiens); assay: Agonist activity at PPARalpha in human Huh7 cells assessed as activation of CPT1A mRNA expression at 1 uM measured after 18 hrs by qRT-PCR analysis; format: cell-based; summary of the method: as §1
[6] = target: T2, Peroxisome proliferator-activated receptor alpha (Homo sapiens); assay: Agonist activity at PPARalpha in human Huh7 cells assessed as SCD1 mRNA expression at 1 uM measured after 18 hrs by qRT-PCR analysis; format: cell-based; summary of the method: as §1
[7] = target: T2, Peroxisome proliferator-activated receptor alpha (Homo sapiens); assay: Agonist activity at PPARalpha in human Huh7 cells assessed as SREBF1 mRNA expression at 1 uM measured after 18 hrs by qRT-PCR analysis; format: cell-based; summary of the method: as §1
[8] = target: T1, Peroxisome proliferator-activated receptor alpha (Mus musculus); assay: Agonist activity at PPARalpha in C57BL/6N mouse primary hepatocytes assessed as activation of PPARalpha mRNA expression at 1 uM measured after 18 hrs by qRT-PCR analysis; format: cell-based; summary of the method: as §1
SGBS [9] = assay: Upregulation of PPARgamma gene expression in human preadipocyte derived from Simpson-Golabi-Behmel syndrome (SGBS) patient at 2 uM measured for 12 days by qRT-PCR analysis; format: functional, cell-based
Summary of the method: (§2)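 SGBS cells were differentiated with serum-free induction medium containing 25 μM test agent, 2 μM rosiglitazone or 0.1% DMSO from day 0. IBMX and dexamethasone were removed on day 4 and medium was renewed on day 8. RNA was taken on days 0, 4, 8 and 12 for qPCR, normalized to TBP and to day 0. At least three biological replicates in duplicate, two-way ANOVA with Bonferroni.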

SGBS [10] = assay: Upregulation of ANGPTL4 gene expression in human preadipocyte derived from Simpson-Golabi-Behmel syndrome (SGBS) patient at 2 uM measured for 12 days by qRT-PCR analysis; format: functional, cell-based; summary of the method: as §2
SGBS [11] = assay: Upregulation of ACSL1 gene expression in human preadipocyte derived from Simpson-Golabi-Behmel syndrome (SGBS) patient at 2 uM measured for 12 days by qRT-PCR analysis; format: functional, cell-based; summary of the method: as §2
SGBS [12] = assay: Upregulation of CD36 gene expression in human preadipocyte derived from Simpson-Golabi-Behmel syndrome (SGBS) patient at 2 uM measured for 12 days by qRT-PCR analysis; format: functional, cell-based; summary of the method: as §2
SGBS [13] = assay: Induction of adipocyte differentiation in human preadipocyte derived from Simpson-Golabi-Behmel syndrome (SGBS) patient assessed as lipid accumulation at 2 uM measured for 12 days by Oil red O staining based microscopic analysis; format: functional, cell-based
Summary of the method: (§3)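 Differentiation of SGBS preadipocytes was started in serum-free medium with transferrin, insulin, T3, hydrocortisol, IBMX and dexamethasone, plus 25 μM test agent, 2 μM rosiglitazone or 0.1% DMSO. On day 4 medium was switched to lack IBMX and dexamethasone, and it was renewed on day 8. Cells were fixed with 4% PFA and stained with 0.3% Oil Red O on days 0, 4, 8 and 12, then photographed.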

SGBS [14] = assay: Upregulation of ADIPOQ gene expression in human preadipocyte derived from Simpson-Golabi-Behmel syndrome (SGBS) patient at 2 uM measured for 12 days by qRT-PCR analysis; format: functional, cell-based; summary of the method: as §2
SGBS [15] = assay: Upregulation of PLIN1 gene expression in human preadipocyte derived from Simpson-Golabi-Behmel syndrome (SGBS) patient at 2 uM measured for 12 days by qRT-PCR analysis; format: functional, cell-based; summary of the method: as §2
SGBS [16] = assay: Upregulation of FABP4 gene expression in human preadipocyte derived from Simpson-Golabi-Behmel syndrome (SGBS) patient at 2 uM measured for 12 days by qRT-PCR analysis; format: functional, cell-based; summary of the method: as §2
SGBS [17] = assay: Upregulation of CEBPA gene expression in human preadipocyte derived from Simpson-Golabi-Behmel syndrome (SGBS) patient at 2 uM measured for 12 days by qRT-PCR analysis; format: functional, cell-based; summary of the method: as §2
SGBS [18] = assay: Upregulation of CEBPA gene expression in human preadipocyte derived from Simpson-Golabi-Behmel syndrome (SGBS) patient at 25 uM measured for 12 days by qRT-PCR analysis; format: functional, cell-based; summary of the method: as §2
[19] = target: T2, Peroxisome proliferator-activated receptor alpha (Homo sapiens); assay: Agonist activity at PPARalpha in human Huh7 cells assessed as PPARA mRNA expression at 50 uM measured after 18 hrs by qRT-PCR analysis; format: cell-based; summary of the method: as §1
SGBS [20] = assay: Upregulation of ADIPOQ gene expression in human preadipocyte derived from Simpson-Golabi-Behmel syndrome (SGBS) patient at 25 uM measured for 12 days by qRT-PCR analysis; format: functional, cell-based; summary of the method: as §2
SGBS [21] = assay: Upregulation of ACSL1 gene expression in human preadipocyte derived from Simpson-Golabi-Behmel syndrome (SGBS) patient at 25 uM measured for 12 days by qRT-PCR analysis; format: functional, cell-based; summary of the method: as §2
SGBS [22] = assay: Upregulation of PLIN1 gene expression in human preadipocyte derived from Simpson-Golabi-Behmel syndrome (SGBS) patient at 25 uM measured for 12 days by qRT-PCR analysis; format: functional, cell-based; summary of the method: as §2
[23] = target: T2, Peroxisome proliferator-activated receptor alpha (Homo sapiens); assay: Agonist activity at PPARalpha in human Huh7 cells assessed as SCD1 mRNA expression at 50 uM measured after 18 hrs by qRT-PCR analysis; format: cell-based; summary of the method: as §1
SGBS [24] = assay: Upregulation of ANGPTL4 gene expression in human preadipocyte derived from Simpson-Golabi-Behmel syndrome (SGBS) patient at 25 uM measured for 12 days by qRT-PCR analysis; format: functional, cell-based; summary of the method: as §2
SGBS [25] = assay: Upregulation of FABP4 gene expression in human preadipocyte derived from Simpson-Golabi-Behmel syndrome (SGBS) patient at 25 uM measured for 12 days by qRT-PCR analysis; format: functional, cell-based; summary of the method: as §2
[26] = target: T1, Peroxisome proliferator-activated receptor alpha (Mus musculus); assay: Agonist activity at PPARalpha in C57BL/6N mouse primary hepatocytes assessed as activation of Cpt1a mRNA expression at 50 uM measured after 18 hrs by qRT-PCR analysis; format: cell-based; summary of the method: as §1
SGBS [27] = assay: Upregulation of CD36 gene expression in human preadipocyte derived from Simpson-Golabi-Behmel syndrome (SGBS) patient at 25 uM measured for 12 days by qRT-PCR analysis; format: functional, cell-based; summary of the method: as §2
[28] = target: T1, Peroxisome proliferator-activated receptor alpha (Mus musculus); assay: Agonist activity at PPARalpha in C57BL/6N mouse primary hepatocytes assessed as SCD1 mRNA expression at 50 uM measured after 18 hrs by qRT-PCR analysis; format: cell-based; summary of the method: as §1
[29] = target: T2, Peroxisome proliferator-activated receptor alpha (Homo sapiens); assay: Agonist activity at PPARalpha in human Huh7 cells assessed as activation of CPT1A mRNA expression at 50 uM measured after 18 hrs by qRT-PCR analysis; format: cell-based; summary of the method: as §1
[30] = target: T2, Peroxisome proliferator-activated receptor alpha (Homo sapiens); assay: Agonist activity at PPARalpha in human Huh7 cells assessed as SREBF1 mRNA expression at 50 uM measured after 18 hrs by qRT-PCR analysis; format: cell-based; summary of the method: as §1
SGBS [31] = assay: Induction of adipocyte differentiation in human preadipocyte derived from Simpson-Golabi-Behmel syndrome (SGBS) patient assessed as lipid accumulation at 25 uM measured for 12 days by Oil red O staining based microscopic analysis; format: functional, cell-based; summary of the method: as §3
SGBS [32] = assay: Upregulation of PPARgamma gene expression in human preadipocyte derived from Simpson-Golabi-Behmel syndrome (SGBS) patient at 25 uM measured for 12 days by qRT-PCR analysis; format: functional, cell-based
Summary of the method: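 SGBS cells grown 4 days in biotin/D-pantothenate medium, then differentiated without FBS (apo-transferrin, insulin, T3, hydrocortisol, IBMX, dexamethasone) with 25 μM compound or 0.1 % DMSO added from day 0. After 4 days, switched to maintenance medium without IBMX/dexamethasone, renewed day 8. qPCR on days 0, 4, 8, 12, normalized to TBP (comparative threshold) and to day 0. Minimum three biological replicates in duplicate, mean ± SEM.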

[33] = target: T1, Peroxisome proliferator-activated receptor alpha (Mus musculus); assay: Agonist activity at PPARalpha in C57BL/6N mouse primary hepatocytes assessed as SREBF1 mRNA expression at 50 uM measured after 18 hrs by qRT-PCR analysis; format: cell-based; summary of the method: as §1

CC(C)(Sc1ccc(CCN(CCCCC2CCCCC2)C(=O)NC2CCCCC2)cc1)C(=O)O
Activity [1]: Active
Activity [2]: Active
Activity [3]: Active
Activity [4]: inactive
Activity [5]: Active
Activity [6]: inactive
Activity [7]: inactive

CN(CCOc1ccc(CC2SC(=O)NC2=O)cc1)c1ccccn1 (stereo not given)
Activity [8]: Active
Activity [1]: inactive
Activity (SGBS [9]): Active
Activity [2]: inactive
Activity (SGBS [10]): Active
Activity (SGBS [11]): Active
Activity (SGBS [12]): Active
Activity (SGBS [13]): Active
Activity (SGBS [14]): Active
Activity (SGBS [15]): Active
Activity (SGBS [16]): Active
Activity (SGBS [17]): Active

Cc1cccc(Nc2cc(Cl)nc(SCC(=O)O)n2)c1C
Activity (SGBS [18]): Active
Activity [19]: inactive
Activity (SGBS [20]): Active
Activity (SGBS [21]): Active
Activity (SGBS [22]): Active
Activity [23]: inactive
Activity (SGBS [24]): Active
Activity (SGBS [25]): Active
Activity [26]: Active
Activity (SGBS [27]): Active
Activity [28]: Active
Activity [29]: Active
Activity [30]: inactive
Activity (SGBS [31]): Active
Activity (SGBS [32]): Active
Activity [33]: Active
